≈ marks a conversion by molar mass, not a printed value.
Columns and labels:
Format in all cases: functional
[1] = test system: Enterococcus faecalis; experiment: MIC value was measured against streptococcus faecalis.
[2] = test system: Staphylococcus epidermidis; experiment: microbe, parasite or virus in culture
[3] = test system: Haemophilus influenzae; experiment: MIC value was measured against haemophilus influenzae CL
[4] = test system: Streptococcus pyogenes; experiment: MIC value measured against streptococcus pyogenes C203
[5] = test system: Staphylococcus aureus; experiment: MIC value measured against staphylococcus aureus X1
[6] = test system: Streptococcus pneumoniae; experiment: MIC value measured against streptococcus pneumoniae Park1
[7] = test system: Staphylococcus aureus; experiment: Effective dose against mice infected with Staphylococcus aureus after peroral administration (in vivo); settings: in Mus musculus, po
[8] = test system: Enterococcus faecalis; experiment: MIC value was measured against streptococcus faecalis X66
Summary of the method: (§1)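 Susceptibility determined by standard agar-dilution method against a panel of bacterial strains.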

[9] = test system: Streptococcus pneumoniae; experiment: Effective dose against mice infected with streptococcus pneumoniae after peroral administration (in vivo); settings: in Mus musculus, po
[10] = test system: Streptococcus pyogenes; experiment: Effective dose against mice infected with streptococcus pyogenes after peroral administration (in vivo); settings: in Mus musculus, po
[11] = test system: Mus musculus; experiment: ED50 value was measured by po administration against staphylococcus aureus infection in mice (in vivo, in experiment 2)
Summary of the method: (§2)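 Infected mice were dosed orally or subcutaneously at 1 and 5 h postinfection, 0.25 mL of antibiotic solution in 10% aqueous ethanol per dose. Tartaric acid was added where needed for solubility. Several dose concentrations were tested to give the ED50.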

[12] = test system: Mus musculus; experiment: ED50 value was measured by po administration against streptococcus pyogenes infection in mice (in vivo, in experiment 1); summary of the method: as §2
[13] = test system: Mus musculus; experiment: ED50 value was measured by sc administration against streptococcus pneumoniae infection in mice (in vivo, in experiment 2); summary of the method: as §2
[14] = test system: Mus musculus; experiment: ED50 value was measured by sc administration against staphylococcus aureus infection in mice (in vivo, in experiment 1); summary of the method: as §2
[15] = test system: Mus musculus; experiment: ED50 value was measured by po administration against streptococcus pyogenes infection in mice (in vivo, in experiment 2); summary of the method: as §2
[16] = test system: Haemophilus influenzae; experiment: MIC value was measured against haemophilus influenzae.; summary of the method: as §1
[17] = test system: Mus musculus; experiment: ED50 value was measured by sc administration against streptococcus pneumoniae infection in mice (in vivo, in experiment 1); summary of the method: as §2
[18] = test system: Mus musculus; experiment: ED50 value was measured by sc administration against streptococcus pyogenes infection in mice (in vivo, in experiment 2); summary of the method: as §2
[19] = test system: Mus musculus; experiment: ED50 value was measured by po administration against streptococcus pneumoniae infection in mice (in vivo, in experiment 2); summary of the method: as §2
[20] = test system: Mus musculus; experiment: ED50 value was measured by sc administration against staphylococcus aureus infection in mice (in vivo, in experiment 2); summary of the method: as §2
[21] = test system: Mus musculus; experiment: ED50 value was measured by sc administration against streptococcus pyogenes infection in mice (in vivo, in experiment 1); summary of the method: as §2
[22] = test system: Mus musculus; experiment: ED50 value was measured by po administration against streptococcus pneumoniae infection in mice (in vivo, in experiment 1); summary of the method: as §2
[23] = test system: Mus musculus; experiment: ED50 value was measured by po administration against staphylococcus aureus infection in mice (in vivo, in experiment 1); summary of the method: as §2
[24] = test system: Streptococcus pneumoniae; experiment: MIC value was measured against streptococcus pneumoniae park1; summary of the method: as §1

Row | MIC [1] [µg/mL] | MIC [2] [µg/mL] | MIC [3] [µg/mL] | MIC [4] [µg/mL] | MIC [5] [µg/mL] | MIC [6] [µg/mL] | MIC [8] [µg/mL] | MIC [24] [µg/mL] | SMILES | ED50 [7] [mg/kg] | ED50 [9] [mg/kg] | ED50 [10] [mg/kg] | further results
1 | 1 (≈ 1.39 µM) | 1 (≈ 1.39 µM) | 16 (≈ 22.3 µM) | 0.25 (≈ 0.348 µM) | 2 (≈ 2.78 µM) |  |  |  | CC[C@H]1OC(=O)[C@H](C)[C@@H](OC2CC(C)(OC)C(O)C(C)O2)[C@H](C)[C@@H](OC2OC(C)CC(N(C)C)C2O)[C@](C)(O)C[C@@H](C)[C@@H](N)[C@H](C)[C@@H](O)[C@H]1C (stereo not given in full) |  |  |  | 
2 | 0.12 (≈ 0.167 µM) | 0.12 (≈ 0.167 µM) | 1 (≈ 1.39 µM) | 0.015 (≈ 0.0209 µM) | 0.25 (≈ 0.348 µM) | 0.015 (≈ 0.0209 µM) |  |  | CC[C@H]1OC(=O)[C@H](C)[C@@H](OC2CC(C)(OC)C(O)C(C)O2)[C@H](C)[C@@H](OC2OC(C)CC(N(C)C)C2O)[C@](C)(O)C[C@@H](C)[C@H](N)[C@H](C)[C@@H](O)[C@H]1C (stereo not given in full) |  |  |  | 
3 | 8 (≈ 9.92 µM) | 4 (≈ 4.96 µM) | 64 (≈ 79.4 µM) | 0.12 (≈ 0.149 µM) | 4 (≈ 4.96 µM) | 4 (≈ 4.96 µM) |  |  | CC[C@H]1OC(=O)[C@H](C)[C@@H](OC2CC(C)(OC)C(O)C(C)O2)[C@H](C)[C@@H](OC2OC(C)CC(N(C)C)C2O)[C@](C)(O)C[C@@H](C)[C@H](NCCCCN)[C@H](C)[C@@H](O)[C@]1(C)O (stereo not given in full) |  |  |  | 
4 |  | 1 (≈ 1.13 µM) | 4 (≈ 4.52 µM) | 0.5 (≈ 0.565 µM) | 1 (≈ 1.13 µM) |  | 0.12 (≈ 0.136 µM) |  | CC[C@H]1OC(=O)[C@H](C)[C@@H](OC2CC(C)(OC)C(O)C(C)O2)[C@H](C)[C@@H](OC2OC(C)CC(N(C)C)C2O)[C@](C)(O)C[C@@H](C)[C@H](NCCC2=C(C)CCCC2(C)C)[C@H](C)[C@@H](O)[C@]1(C)O (stereo not given in full) | > 50 | > 50 | > 50 | 
5 |  | 0.25 (≈ 0.315 µM) | 1 (≈ 1.26 µM) | 0.12 (≈ 0.151 µM) | 0.5 (≈ 0.63 µM) | 0.015 (≈ 0.0189 µM) |  |  | CC[C@H]1OC(=O)[C@H](C)[C@@H](OC2CC(C)(OC)C(O)C(C)O2)[C@H](C)[C@@H](OC2OC(C)CC(N(C)C)C2O)[C@](C)(O)C[C@@H](C)[C@H](NCCOC)[C@H](C)[C@@H](O)[C@]1(C)O (stereo not given in full) | 35 | 19 | 16 | ED50 [11]: 35 mg/kg; ED50 [12]: 16 mg/kg; ED50 [13]: 3.3 mg/kg; ED50 [14]: 2 mg/kg; ED50 [15]: 16 mg/kg; MIC [16]: 1 µg/mL (≈ 1.26 µM); ED50 [17]: 2 mg/kg; ED50 [18]: 2.1 mg/kg; ED50 [19]: 19 mg/kg; ED50 [20]: 2.5 mg/kg; ED50 [21]: 1.7 mg/kg; ED50 [22]: 25 mg/kg; ED50 [23]: 44 mg/kg
6 |  | 0.12 (≈ 0.152 µM) | 1 (≈ 1.27 µM) | 0.008 (≈ 0.0101 µM) | 0.25 (≈ 0.317 µM) |  | 0.12 (≈ 0.152 µM) | 0.008 (≈ 0.0101 µM) | CCCN1CO[C@@H]2[C@@H](C)[C@@H]1[C@H](C)C[C@@](C)(O)[C@H](OC1OC(C)CC(N(C)C)C1O)[C@@H](C)[C@H](OC1CC(C)(OC)C(O)C(C)O1)[C@@H](C)C(=O)O[C@H](CC)[C@@]2(C)O (stereo not given in full) | 7 | 5 | 5 | 
7 | 0.06 (≈ 0.0801 µM) | 0.06 (≈ 0.0801 µM) | 0.5 (≈ 0.668 µM) | 0.008 (≈ 0.0107 µM) | 0.25 (≈ 0.334 µM) | 0.008 (≈ 0.0107 µM) |  |  | CC[C@H]1OC(=O)[C@H](C)[C@@H](OC2CC(C)(OC)C(O)C(C)O2)[C@H](C)[C@@H](OC2OC(C)CC(N(C)C)C2O)[C@](C)(O)C[C@@H](C)/C(=N\O)[C@H](C)[C@@H](O)[C@]1(C)O (stereo not given in full) |  |  |  | 
8 | 0.25 (≈ 0.306 µM) | 0.5 (≈ 0.612 µM) | 4 (≈ 4.9 µM) | 0.06 (≈ 0.0734 µM) | 0.5 (≈ 0.612 µM) | 0.03 (≈ 0.0367 µM) |  |  | CC[C@H]1OC(=O)[C@H](C)[C@@H](OC2CC(C)(OC)C(O)C(C)O2)[C@H](C)[C@@H](OC2OC(C)CC(N(C)C)C2O)[C@](C)(O)C[C@@H](C)[C@H](NC2CCCCC2)[C@H](C)[C@@H](O)[C@]1(C)O (stereo not given in full) |  |  |  | 
9 |  | 0.5 (≈ 0.589 µM) | 4 (≈ 4.71 µM) | 0.008 (≈ 0.00942 µM) | 1 (≈ 1.18 µM) |  | 0.25 (≈ 0.294 µM) | 0.008 (≈ 0.00942 µM) | CC[C@H]1OC(=O)[C@H](C)[C@@H](OC2CC(C)(OC)C(O)C(C)O2)[C@H](C)[C@@H](OC2OC(C)CC(N(C)C)C2O)[C@](C)(O)C[C@@H](C)[C@H](NCC#Cc2ccccc2)[C@H](C)[C@@H](O)[C@]1(C)O (stereo not given in full) | > 50 | 34 | 27 | 
10 |  | 0.5 (≈ 0.597 µM) | 4 (≈ 4.78 µM) | 0.12 (≈ 0.143 µM) | 1 (≈ 1.19 µM) |  | 0.5 (≈ 0.597 µM) | 0.06 (≈ 0.0717 µM) | CC[C@H]1OC(=O)[C@H](C)[C@@H](OC2CC(C)(OC)C(O)C(C)O2)[C@H](C)[C@@H](OC2OC(C)CC(N(C)C)C2O)[C@](C)(O)C[C@@H](C)[C@H]2[C@H](C)[C@@H](OCN2Cc2ccccc2)[C@]1(C)O (stereo not given in full) | > 50 | 15 | 16 | 

— ChEMBL document CHEMBL1125014, “Synthesis and structure-activity relationships of new 9-N-alkyl derivatives of 9(S)-erythromycylamine” (1990)
